This note sets out measurements from article PMC9810080 (Biochemistry, 2022).

The target of assay [1] is Ca^2+-bound CaM (full-length calmodulin) (Homo sapiens, UniProt P0DP23). As to the kind of experiment: ITC, peptide binding to full-length Ca2+-bound CaM. To be noted: for K2: association constant, site 2; for K2 / ΔH1 / ΔH2: ITC two-site model, 27 °C, pH 7.0, 1 mM CaCl2; for ΔH1: higher-affinity exothermic site; for ΔH2: lower-affinity endothermic site. The method, boiled down: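 Calorimetry at 27 °C used CNGB1 CaM-binding-domain peptides (DMSO-d6 stocks, quantified by UV–vis) and recombinant Ca2+-bound CaM, both exchanged into 20 mM Tris pH 7.0, 100 mM KCl, 1 mM CaCl2. Peptide at 50 μM in the cell was titrated with 0.5 mM CaM over 34 injections, and the isotherm was fitted to a two-site model. The apoCaM comparison used 20 mM Tris pH 8.0, 100 mM KCl, 2 mM EGTA with a one-site fit.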
Background: In ITC the heat of successive injections is recorded.

The target in assay [2] is Ca^2+-bound CaM N-lobe (residues 1–80) (Homo sapiens, UniProt P0DP23). Description: ITC, peptide binding to isolated CaM N-lobe. To be noted: for ΔH1: ITC, isolated CaM N-lobe, 27 °C, pH 7.0, 1 mM CaCl2. An outline of the steps:
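The isolated recombinant Ca2+-bound CaM N-lobe and CNGB1 peptides (DMSO-d6 stocks, UV–vis quantified) were buffer-exchanged into 20 mM Tris pH 7.0, 100 mM KCl, 1 mM CaCl2. At 27 °C, 50 μM peptide in the cell was titrated with 0.5 mM N-lobe over 34 injections. The CaM1 isotherm was fitted to a one-site model and the CaM2 isotherm to a two-site model.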

Assay [3] deals with Ca^2+-bound CaM C-lobe (residues 80–149) (Homo sapiens, UniProt P0DP23). Description: ITC, peptide binding to isolated CaM C-lobe. To be noted: for ΔH1: ITC one-site model, isolated CaM C-lobe, 27 °C, pH 7.0, 1 mM CaCl2; for fold decrease in binding affinity to CaM C-lobe caused by mutation: versus CaM2^WT, ITC. An outline of the steps: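 Wild-type and point-mutant CNGB1 peptides (DMSO-d6 stocks, UV–vis quantified) and the recombinant Ca2+-bound CaM C-lobe fragment were exchanged into 20 mM Tris pH 7.0, 100 mM KCl, 1 mM CaCl2. At 27 °C, 50 μM peptide in the cell was titrated with 0.5 mM C-lobe over 34 injections. Isotherms were fitted to a one-site model.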

Another assay has as its target Ca^2+-free CaM (apoCaM) (Homo sapiens, UniProt P0DP23). Description: ITC, peptide binding to Ca2+-free CaM. To be noted: ITC one-site model; 27 °C; 20 mM Tris pH 8.0, 100 mM KCl, 2 mM EGTA. The method, boiled down:
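Recombinant calmodulin (Ca²⁺-free) titrated into a synthetic CNGB1 CaM-binding-domain peptide (residues 1120–1147; dissolved in DMSO-d₆, quantified by UV–vis). Both were exchanged into 20 mM Tris pH 8.0, 100 mM KCl, 2 mM EGTA. Peptide was 50 μM in the cell and CaM was 0.5 mM in the syringe, over 34 injections at 27 °C. The isotherm was fit to a one-site model for ΔH.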

Residues, ends and D or L forms follow the SMILES beside them.

On to `CC[C@H](C)[C@H](NC(=O)[C@H](CC(C)C)NC(=O)[C@H](CCCCN)NC(=O)[C@H](CCC(=O)O)NC(=O)[C@H](CCCCN)NC(=O)[C@@H](NC(=O)[C@H](CCCCN)NC(=O)[C@H](CCC(=O)O)NC(=O)[C@@H](NC(=O)[C@H](CCCNC(=N)N)NC(=O)[C@H](CCC(=O)O)NC(=O)[C@H](CCCCN)NC(=O)[C@H](Cc1ccccc1)NC(=O)[C@H](CC(C)C)NC(=O)[C@H](CCCCN)NC(=O)[C@@H](NC(=O)[C@H](CC(C)C)NC(=O)[C@H](CCC(=O)O)NC(=O)[C@H](CCC(N)=O)NC(=O)[C@H](CC(C)C)NC(=O)[C@H](CCCNC(=N)N)NC(=O)[C@H](CC(=O)O)NC(=O)[C@@H](N)CC(N)=O)C(C)C)[C@@H](C)O)C(C)C)C(=O)N[C@@H](CC(=O)O)C(=O)N1CCC[C@H]1C(=O)O` [CaM1] (H-NDRLQELVKLFKERTEKVKEKLIDP-OH; N-terminus and C-terminus assumed), for which, in assay [1], the K2 is 4.2 ± 0.5 × 10^3 M^−1, the ΔH1 was -7.5 ± 0.2 kcal/mol and the ΔH2 entry is listed as “+40 ± 4 kcal/mol”. In addition, the “fold higher affinity for Ca^2+-bound CaM compared to apoCaM” value in assay [1] (comparison of NMR spectral changes and ITC) is “at least 100 fold”. Besides, the ΔH1 in assay [2] is -2.5 ± 0.2 kcal/mol. The “fold higher affinity for CaM N-lobe compared to CaM C-lobe” value in assay [2] (from ITC with isolated lobes) is on record as “at least fivefold”.

In the case of `CC[C@H](C)[C@H](NC(=O)[C@H](CC(C)C)NC(=O)[C@H](CCCCN)NC(=O)[C@H](CCC(=O)O)NC(=O)[C@H](CCCCN)NC(=O)[C@@H](NC(=O)[C@H](CCCCN)NC(=O)[C@H](CCC(=O)O)NC(=O)[C@@H](NC(=O)[C@H](CCCNC(=N)N)NC(=O)[C@H](CCC(=O)O)NC(=O)[C@H](CCCCN)NC(=O)[C@H](CCC(=O)O)NC(=O)[C@H](CC(C)C)NC(=O)[C@H](CCCCN)NC(=O)[C@@H](NC(=O)[C@H](CC(C)C)NC(=O)[C@H](CCC(=O)O)NC(=O)[C@H](CCC(N)=O)NC(=O)[C@H](CC(C)C)NC(=O)[C@H](CCCNC(=N)N)NC(=O)[C@H](CC(=O)O)NC(=O)[C@@H](N)CC(N)=O)C(C)C)[C@@H](C)O)C(C)C)C(=O)N[C@@H](CC(=O)O)C(=O)N1CCC[C@H]1C(=O)O` [CaM1^F575E] (H-NDRLQELVKLEKERTEKVKEKLIDP-OH; N-terminus and C-terminus assumed), the ΔH1 entry in assay [2] was “+0.7 ± 0.5 kcal/mol”.

With `CC(C)C[C@H](NC(=O)[C@H](C)NC(=O)[C@H](C)NC(=O)[C@H](CC(C)C)NC(=O)[C@H](CCC(=O)O)NC(=O)[C@H](CCCCN)NC(=O)[C@H](CC(C)C)NC(=O)[C@H](CCCNC(=N)N)NC(=O)[C@H](C)NC(=O)[C@H](CCCNC(=N)N)NC(=O)[C@H](CC(C)C)NC(=O)[C@H](Cc1c[nH]cn1)NC(=O)[C@H](C)NC(=O)[C@H](CC(C)C)NC(=O)[C@H](CCCCN)NC(=O)CNC(=O)CNC(=O)[C@H](CCCCN)NC(=O)[C@H](C)NC(=O)CNC(=O)[C@H](CCCCN)NC(=O)CNC(=O)CN)C(=O)N[C@@H](CCC(=O)O)C(=O)N[C@@H](C)C(=O)N[C@@H](C)C(=O)N[C@@H](C)C(=O)N[C@@H](CCCCN)C(=O)O` [CaM2] (H-GGKGAKGGKLAHLRARLKELAALEAAAK-OH; N-terminus and C-terminus assumed), in assay [1], the K2 is 2.9 ± 0.5 × 10^6 M^−1, the ΔH1 was -4.5 ± 1.6 kcal/mol and the ΔH2 entry is given as “+16 ± 2 kcal/mol”. Besides, in assay [1] (biphasic ITC isotherm), the “binding stoichiometry at saturation (peptide:CaM)” value is reported as “two CaM2 molecules are bound to one molecule of CaM”. This molecule also had a ΔH1 in assay [3] of -2.0 ± 0.1 kcal/mol. For the same molecule, the ΔH result on Ca^2+-free CaM (apoCaM) is “+2.1 ± 0.4 kcal/mol”.

For the molecule `CC(C)C[C@H](NC(=O)[C@H](C)NC(=O)[C@H](C)NC(=O)[C@H](CC(C)C)NC(=O)[C@H](CCC(=O)O)NC(=O)[C@H](CCCCN)NC(=O)[C@H](CC(C)C)NC(=O)[C@H](CCCNC(=N)N)NC(=O)[C@H](C)NC(=O)[C@H](CCCNC(=N)N)NC(=O)[C@H](CCC(=O)O)NC(=O)[C@H](Cc1c[nH]cn1)NC(=O)[C@H](C)NC(=O)[C@H](CC(C)C)NC(=O)[C@H](CCCCN)NC(=O)CNC(=O)CNC(=O)[C@H](CCCCN)NC(=O)[C@H](C)NC(=O)CNC(=O)[C@H](CCCCN)NC(=O)CNC(=O)CN)C(=O)N[C@@H](CCC(=O)O)C(=O)N[C@@H](C)C(=O)N[C@@H](C)C(=O)N[C@@H](C)C(=O)N[C@@H](CCCCN)C(=O)O` [CaM2^L1132E] (H-GGKGAKGGKLAHERARLKELAALEAAAK-OH; N-terminus and C-terminus assumed), in assay [3], the ΔH1 result is “+3.1 ± 0.5 kcal/mol” and the “fold decrease in binding affinity to CaM C-lobe caused by mutation” value is on record as “more than 500 fold”.

As to `CC(C)C[C@H](NC(=O)[C@H](C)NC(=O)[C@H](C)NC(=O)[C@H](CC(C)C)NC(=O)[C@H](CCC(=O)O)NC(=O)[C@H](CCCCN)NC(=O)[C@H](CCC(=O)O)NC(=O)[C@H](CCCNC(=N)N)NC(=O)[C@H](C)NC(=O)[C@H](CCCNC(=N)N)NC(=O)[C@H](CC(C)C)NC(=O)[C@H](Cc1c[nH]cn1)NC(=O)[C@H](C)NC(=O)[C@H](CC(C)C)NC(=O)[C@H](CCCCN)NC(=O)CNC(=O)CNC(=O)[C@H](CCCCN)NC(=O)[C@H](C)NC(=O)CNC(=O)[C@H](CCCCN)NC(=O)CNC(=O)CN)C(=O)N[C@@H](CCC(=O)O)C(=O)N[C@@H](C)C(=O)N[C@@H](C)C(=O)N[C@@H](C)C(=O)N[C@@H](CCCCN)C(=O)O` [CaM2^L1136E] (H-GGKGAKGGKLAHLRAREKELAALEAAAK-OH; N-terminus and C-terminus assumed), in assay [3], the ΔH1 result is “+2.6 ± 1.8 kcal/mol” and the “fold decrease in binding affinity to CaM C-lobe caused by mutation” value is reported as “more than 500 fold”.
